hERG protect: shields human hERG channel from block by proarrhythmic agents; CHO-hERG, FluxOR thallium flux, dofetilide IC70 present; AID 1511; 0.51% of 310,000 active; Q12809; activation (rescue from dofetilide block), less the hit threshold, % at 10 µM;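 active means activation above the mean of controls blocked by dofetilide plus 5 SD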;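 further: thallium influx through hERG after potassium depolarization seen as dye fluorescence rise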
KCNQ1 pot: human KCNQ1 channel potentiation or activation. CHO-K1 KCNQ1, thallium flux FluxOR fluorescence; hits give high values. B-score at 10 µM. 0.35% of 310,000 active. AID 2648;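 active means fluorescence ratio B-score, a plate-corrected score, at least three library SD, with initial intensity B-score within 5 SD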
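assay system = KCNQ1-transfected CHO-K1 cells | medium = assay buffer with matched DMSO | probe or stimulus = depolarizing K+/Tl+ stimulus, K2SO4 and Tl2SO4 each 12.5 mM in 5x stock | dosing = single dose | incubation = dye 90 min, compound 20 min, room temperature | detection = kinetic FluxOR fluorescence, 10 s baseline plus 110 s post-stimulus | evaluation = ratio B score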
KCNK3 block: human KCNK3 channel inhibition, primary screen | CHO-KCNK3 thallium flux, FluxOR fluorescence; hits give low values | B-score at 10 µM | 0.84% of 340,000 active | AID 602410;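 active means B-score under library mean minus 4 SD, starting fluorescence ratio at most library mean plus 5 SD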;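 further: more negative B-score means stronger inhibition of thallium flux through KCNK3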
KCNQ1 inh: inhibitors of human KCNQ1 potassium channel | 1.3% of 310,000 active | CHO-K1 KCNQ1, FluxOR thallium flux fluorescence; hits give high values | AID 2642 | B-score at 10 µM | P51787;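 active means compounds whose thallium flux B-score, printed positive for inhibition, exceeds three library SD while starting fluorescence stays within three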;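 further: channel opened by potassium depolarization with thallium stimulus after 20 min compound exposure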
KCNK9 block: human KCNK9 channel inhibition | Q9NPC2 | HEK293 KCNK9, FluxOR thallium flux fluorescence; hits give low values | B-score at 10 µM | 1.2% of 310,000 active | AID 488922;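 active means ratio B-score over 3 SD below the library mean, with starting fluorescence within 5 SD of its mean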;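 further: negative B-score means less thallium flux so channel inhibition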
Active calls of the source: *; i = inactive; x = no result shown. The list is not random: actives were taken first. Their share in the collection is about 3.1%.

SMILES	hERG protect	KCNQ1 pot	KCNK3 block	KCNQ1 inh	KCNK9 block
CC1CN(S(=O)(=O)c2cccc(C(=O)OCc3cc(=O)oc4cc(O)ccc34)c2)CC(C)O1 (stereo not drawn)	-11.5	i	i	i	i
Cn1c(=O)c(NCCO)c2c3c(cccc31)C(=O)c1ccccc1-2	-47.4	i	i	25*	i
CCOC(=O)C1C(c2ccccc2)C(C(=O)OCC)C1c1ccccc1 (stereo not drawn)	5.7*	i	i	i	i
N#CC1=C(N)NC(SCC(=O)c2ccc(Cl)cc2)=C(C#N)C12CCCC2	-27.2	i	i	7*	i
O=C(NC(=S)Nc1nc(-c2ccc(Br)cc2)cs1)c1ccco1	6.3*	i	i	i	i
Cc1cccc(N(CC(=O)NC2CCCC2)C(=O)c2csnn2)c1C	-3.0	8*	i	i	i
CCC1CCCCN1C(=S)NC(=O)c1cccs1 (stereo not drawn)	5.3*	8*	i	i	i
O=C(NCc1cccc(Br)c1)c1cc(-c2ccccc2)nn1CC1CC(c2cccc([N+](=O)[O-])c2)=NO1 (stereo not drawn)	-13.5	i	i	i	-7.07*
CCCCCCCCNC(C)C(O)c1ccc(SC(C)C)cc1 (stereo not drawn)	-24.9	i	i	6*	i
Cc1ccc(S(=O)(=O)N(C)C)cc1NC(=S)NC(C)CCCC(C)C (stereo not drawn)	6.6*	i	i	i	i
Cc1ccc(C2(c3ccccc3)NC(=O)N(CC(=O)NCc3ccccc3)C2=O)cc1C (stereo not drawn)	x	x	i	x	x
COc1cc2[nH]c(C(=O)NCc3ccccc3)cc2c(OC)c1OC	-2.8	i	i	i	i
COc1ccc(-c2cc(C(F)(F)F)nc(S(C)(=O)=O)n2)cc1	-11.4	i	i	6*	i
O=C(NC(=S)N1CCc2ccccc21)c1ccccc1Br	52.3*	45*	i	i	i
O=C(Nc1cccc([N+](=O)[O-])c1)NC1CCCCCCC1	-18.1	i	i	7*	i
O=C(Nc1cccc(NC(=O)c2cccs2)c1)c1ccco1	-12.7	i	i	i	-6.57*
CNC(=O)C1CCN(S(=O)(=O)c2c(C)noc2/C=C/c2ccc(C)cc2)CC1	-3.5	i	i	i	i
CC1(C)C[C@@H]2C[C@@](C)(CN2C(=O)c2cc(COc3cccc(C(F)(F)F)c3)on2)C1	-14.2	i	i	7*	i
CC1CCc2ccccc2N1CC(=O)Nc1cccc(S(=O)(=O)N2CCCC2)c1 (stereo not drawn)	x	x	i	x	x
Cc1c(Cl)cccc1NC(=O)CN1CCC(C(O)(c2ccccc2)c2ccccc2)CC1	-14.4	i	i	11*	i
Cn1c(=O)c2c(SCC(=O)NC3CCCC3)nc(CC(C)(C)C)nc2n(C)c1=O	-6.2	i	i	i	i
CC(C)(C)S(=O)(=O)N1Cc2ccc(CO)cc2[C@H]1CCO	x	x	i	x	x
COc1cc(OC)cc(-c2nnc(NC(=O)CCS(=O)(=O)c3ccc(F)cc3)o2)c1	-12.7	i	i	i	i
Cc1ccc2nc(/C(C#N)=C\c3ccc(N4CCCCC4)c([N+](=O)[O-])c3)[nH]c2c1	-18.0	i	i	8*	i
Cc1cccc(Cc2ncc(C(F)(F)F)cc2Cl)c1	-2.8	i	i	i	i
SMILES	hERG protect	KCNQ1 pot	KCNK3 block	KCNQ1 inh	KCNK9 block
CN(C)S(=O)(=O)c1cccc(COC(=O)c2ccc3c(c2)OCO3)c1	-11.2	i	i	i	i
COc1ccc(S(=O)(=O)N(C)C)cc1NCC(=O)Nc1ccc(F)cc1F	-5.8	i	i	i	i
COc1cc(NC(=S)NCCC(c2ccccc2)c2ccccc2)cc(OC)c1	-9.8	i	i	6*	i
CN(C)S(=O)(=O)n1cc(/C=C(\NC(=O)c2ccccc2F)C(=O)NCCCn2ccnc2)c2ccccc21	-24.1	i	i	i	i
O=C(c1ccccc1Br)N1CCC(c2nc3ccccc3s2)CC1	-21.8	i	i	i	i
O=C(Oc1ccc([N+](=O)[O-])cc1)C1CC(=O)N(c2ccc3c(c2)OCCO3)C1 (stereo not drawn)	x	x	i	x	x
O=C1C(Cl)=C(NS(=O)(=O)c2ccc([N+](=O)[O-])cc2)C(=O)c2ccccc21	-22.7	i	i	6*	i
CC1([N+](=O)[O-])COC2(OC1)C(=O)Nc1ccccc12 (stereo not drawn)	-2.1	i	i	i	i
O=C1NC2(CCCCO2)CO1 (stereo not drawn)	-5.4	i	i	i	i
